PERK inhibitor – inhibitors of human PERK kinase; Q9NZJ5; CHO PERK-DD fusion, SEAP luminescence translation reporter; inhibition, % at 5.6 µM; 0.17% of 220,000 active; AID 1416;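 active = inhibition above the mean inhibition of all tested compounds plus 3 SD, set separately per screening campaign, cut at about 2.9% in these data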;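 also: PERK kinase domain activated by AP20187 dimerizer at 100 nM; 0% = DMSO with dimerizer and 100% = rapamycin at 8.4 µM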
Platelet DG rel – platelet dense granule release activity | AID 1663 | 0.22% of 300,000 active | human platelet-rich plasma, SFLLRN dense granule ATP release, luminescence | inhibition, %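 (compounds screened at 7.5 µM in platelet-rich plasma)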;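 active = mean replicate score, as percent of positive control, at or above 50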
STAT3 inh-1 – reduces IL-6 driven STAT3 reporter signal; U3A cells, IL-6 STAT3-luciferase reporter, luminescence; host cell line lacks STAT1; inhibition, % at 5.5 µM; 0.89% of 190,000 active;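 active = inhibition above the mean inhibition across all screened compounds plus 3 SD, cut at about 44% in these data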;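 also: 0% = DMSO only wells and 100% = 100 µM nifuroxazide control wells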
STAT3 act – activators of IL-6 induced STAT3 signaling | 0.91% of 190,000 active | U3A cells, IL-6 STAT3-luciferase reporter, luminescence; 100% = signal with IL-6 EC80 alone | activation (% of control), % at 5.6 µM;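 active = activation above the screen-wide mean of compound activation plus 3 SD, cut at about 130% in these data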;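 also: 0% = background luminescence of wells with medium and substrate only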
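Test system: Human STAT1-deficient U3A cells with stable STAT3-luciferase reporter | Also added: Interleukin-6, 33 ng/mL | Timing: Compound pre-incubation 1 h before IL-6, then 6 h stimulation at 37 °C | Technique: Luciferase reporter luminescence | Read-out: Percent of IL-6-only median luminescence | Benchmarks: IL-6-only wells as 100% reference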
STAT1 blocker – reduces IFN-gamma driven STAT1 reporter signal; inhibition, % at 5.5 µM; 0.35% of 200,000 active; NIH 3T3 STAT1-luciferase reporter, luminescence;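 active = inhibition above a set limit, the mean inhibition across all tested compounds plus 3 SD, cut at about 34% in these data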;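 also: 0% = IFN-gamma with DMSO and 100% = IFN-gamma with 300 µM nifuroxazide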
STAT3 inh-2 – STAT3 inhibition, confirmation assay; shares compounds with STAT3 inh-1; U3A cells, IL-6 STAT3 luciferase reporter, luminescence; cell line lacks STAT1; inhibition, % at 5.7 µM; 45% of 1,200 active; AID 1265;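 active = inhibition above the hit cutoff computed for the primary STAT3 screen, cut at about 44% in these data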;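 also: 0% = IL-6 plus DMSO and 100% = IL-6 plus nifuroxazide control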
NFkB inh STAT3ct – counter-screen for STAT3 inhibitors: NF-kappaB inhibition; shares compounds with STAT3 inh-1; AID 1308; 36% of 1,200 active; HEK293T NF-kB luciferase reporter, TNF-alpha induced; inhibition, % at 5.7 µM;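 active = inhibition above the mean of solvent-only control wells plus 3 SD, cutoff set per campaign, cut at about 13% in these data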;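 also: 0% = TNF-alpha with DMSO and 100% = TNF-alpha with MG high control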
STAT1 inh 2 – counter-screen for STAT3 inhibitors: STAT1 inhibition | shares compounds with STAT3 inh-1 | NIH 3T3 STAT1-luciferase reporter, IFN-gamma induced, luminescence | inhibition, % at 5.7 µM | 27% of 1,200 active | AID 1317;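 active = inhibition above the mean plus 3 SD of solvent-only control wells, limit set per screening run, cut at about 16% in these data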;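 also: 0% = DMSO with IFN-gamma and 100% = nifuroxazide control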
Starred values were filed as active, the others as inactive; · = not tested or not shown. Most compounds without a hit are left out; they make up all but 1.4% or so of the library.

SMILES | PERK inhibitor | Platelet DG rel | STAT3 inh-1 | STAT3 act | STAT1 blocker | STAT3 inh-2 | NFkB inh STAT3ct | STAT1 inh 2
COc1ccc(N=c2scc(-c3ccc(OC)cc3)n2CCO)cc1 | 0 | 4 | 52* | 60 | -3 | 29 | -2 | -10
O=S(=O)(NN1CCOCC1)c1cc(Cl)cc(Cl)c1O | · | 7 | · | · | · | · | · | ·
COc1ccc(Br)cc1/C(C)=N/NC1=NCCN1 | -1 | 9 | 54* | 54 | 18 | 47* | 13 | 12
COc1ccc(N2C(=O)CC(Sc3nc(C)cc(C)n3)C2=O)cc1OC (stereo not drawn) | · | -2 | · | · | · | · | · | ·
Brc1ccc(-c2cn3ccccc3n2)s1 | -1 | 28 | 51* | 61 | -14 | 7 | -40 | -153
COc1ccc(-c2csc(N3C(=N)SCC3=O)n2)cc1 | 1 | -6 | 50* | 62 | -72 | -14 | -37 | -191
N=c1c2c(n(Cc3cccc(Cl)c3)c3c1CCC3)CCCC2 | 0 | 6 | 54* | 56 | 32 | 45* | 4 | 25*
CCOc1ccc(-c2nnc(-c3cccs3)o2)cc1OCC | 0 | -2 | 5 | 99 | -26 | · | · | ·
Cc1ccccc1NC(=O)N1CCC(NC(=O)C2CCCCC2)CC1 | · | -5 | · | · | · | · | · | ·
Cc1ccc(-c2ccc(/C=N/NC(N)=S)o2)cc1 | -1 | 20 | · | · | · | · | · | ·
O=NN(CCc1ccncc1)c1ccc(OCc2ccccc2)cc1 | 1 | 7 | 63* | 51 | 24 | 57* | 19* | 11
O=C(CSc1nnc(Cn2nnc3ccccc32)o1)N(Cc1ccc(F)cc1)c1ccccc1 | 0 | -2 | 76* | 37 | 20 | 72* | 24* | 19*
CCOC(=O)C1=C(Cc2ccc(C)cc2)C(=O)c2ccccc2C1=O | 0 | 4 | 60* | 50 | -1 | 60* | 12 | -2
O=C(N/N=C/c1ccc(Cl)cc1Cl)C(=O)NC1CC1 | 0 | 14 | 8 | 96 | -6 | · | · | ·
CS(=O)(=O)Nc1ccc(C(=O)Nc2ccccc2-c2ccccc2)cc1 | · | -2 | · | · | · | · | · | ·
COc1ccc(NC(=O)C(C)N2c3cccc4cccc(c34)S2(=O)=O)cc1OC (stereo not drawn) | -1 | 7 | 46* | 64 | 28 | 36 | 4 | 22*
CNc1nnc(-c2ccc(N(C)C)cc2)s1 | 0 | · | 53* | 57 | 15 | 19 | -10 | -57
Cc1ccc(Cl)cc1NC(=O)CCCN1C(=O)c2cccnc2C1=O | 1 | 12 | 0 | 102 | -10 | · | · | ·
COc1ccc(/C=C/c2cc(-c3ccc(C)cc3)o[n+]2C)cc1 | 0 | -5 | 44* | 68 | 24 | 20 | 12 | 20*
O=C(COc1ccc2ccccc2c1)Nc1nccs1 | 1 | -14 | 78* | 39 | 17 | 39 | -18 | -72
COCCCNC(=O)CN(CCc1ccccc1)S(=O)(=O)c1ccc(C)cc1 | 2 | -3 | 4 | 108 | -3 | · | · | ·
CC1CCN(CCCNC(=O)CCNC(=O)Cn2cnc3ccccc3c2=O)CC1 | · | -1 | · | · | · | · | · | ·
COc1ccc(N(C(=O)Cn2nnc(-c3ccccc3F)n2)C(C(=O)NCC2CCCO2)c2ccc(Cl)cc2)cc1 (stereo not drawn) | 1 | 1 | 3 | 100 | -1 | · | · | ·
CC(=O)Nc1ccc(N2C(=O)c3ccc(C(=O)Nc4nnc(SCc5ccc(F)cc5)s4)cc3C2=O)cc1 | 0 | -1 | 12 | 94 | -5 | · | · | ·
Cc1ccc(OCC(=O)Nc2ccc3c4c(cccc24)CC3)c(C)c1 | 1 | 1 | 11 | 93 | 1 | · | · | ·
O=C(NC(=S)Nc1cccnc1)c1cccs1 | 1 | 9 | 14 | 92 | -19 | · | · | ·
CC(C)c1ccc(N=Cc2c(O)c3ccccc3oc2=O)cc1 | · | 4 | · | · | · | · | · | ·
CC1CCN(C(=O)CSc2nc3ccccc3s2)CC1 | -1 | -4 | -24 | 124 | -35 | · | · | ·
Nc1nc(Br)c2c(F)cccc2c1-c1ccccc1 | 0 | 9 | 46* | 66 | -3 | 22 | -3 | 0

Screening results from PubChem.
